According to ChEMBL document CHEMBL4118286, “Design, synthesis and evaluation of novel bivalent β-carboline derivatives as multifunctional agents for the treatment of Alzheimer's disease” (Bioorg Med Chem, 2018):
Active and inactive are the calls of the source. The rule behind the calls is not given here.

Assays:
[1] = Selectivity index, ratio of IC50 for electric eel AChE to IC50 for equine serum BChE
Procedure, shortened: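 Electric eel AChE (Type VI-S) and equine serum BuChE (Type VI-S) were each assayed by the Ellman method, with IC50 as mean ± SEM of three experiments. Selectivity index was calculated as IC50(AChE)/IC50(BuChE).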

Acetylcholinesterase = Acetylcholinesterase (Electrophorus electricus, UniProt O42275); assay: Inhibition of electric eel AChE using acetylthiocholine iodide as substrate preincubated for 2 mins followed by substrate addition and measured after 2 mins by Ellman's method
Cholinesterase = Cholinesterase (Equus caballus, UniProt P81908); assay: Inhibition of equine serum BChE using butyrylthiocholine iodide as substrate preincubated for 2 mins followed by substrate addition and measured after 2 mins by Ellman's method
Procedure, shortened: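 Equine serum BuChE (Type VI-S) inhibition measured by the Ellman method. IC50 is the inhibitor concentration giving 50% enzyme inactivation, reported as mean ± SEM of three experiments.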

[2] = Neurotoxicity against human SH-SY5Y cells assessed as cell viability at 2.5 uM after 24 hrs by MTT assay relative to control; assay type: toxicity, cell-based; conditions: read-out: Activity
Procedure, shortened: (§1)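 Cytotoxicity assay: SH-SY5Y cells were incubated with compound at 1, 2.5, 5 or 10 μM for 24 h. Viability was determined by MTT and expressed as percent of control, mean ± SD of 3 independent experiments.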

[3] = Neurotoxicity against human SH-SY5Y cells assessed as cell viability at 5 uM after 24 hrs by MTT assay relative to control; assay type: toxicity, cell-based; conditions: read-out: Activity; procedure, shortened: as §1
SH-SY5Y [4] = assay: Neuroprotective activity against amyloid beta (1 to 42)-induced neurodegeneration in human SH-SY5Y cells assessed as increase in cell viability at 1 to 5 uM after 48 hrs by MTT assay; assay type: functional, cell-based
Procedure, shortened: (§2)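 SH-SY5Y neuroblastoma cells were exposed to Aβ1-42 (30 μM) for 48 h, with or without compound at 1 or 5 μM. Viability was measured by MTT assay against Aβ1-42-only and untreated controls. Data are mean ± SEM of three experiments, each run in triplicate.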

[5] = Neurotoxicity against human SH-SY5Y cells assessed as cell viability at 1 uM after 24 hrs by MTT assay relative to control; assay type: toxicity, cell-based; conditions: read-out: Activity; procedure, shortened: as §1
[6] = biological target: Amyloid-beta precursor protein (Homo sapiens) (UniProt P05067); assay: Inhibition of self-induced human amyloid beta (1 to 42) aggregation at 25 uM after 24 hrs by thioflavin-T based fluorescence assay relative to control
Procedure, shortened: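 Thioflavin T fluorescence assay of self-induced Aβ1-42 aggregation, with test compound present at 25 μM and resveratrol as the positive control. Inhibition is given in percent as mean ± SD of at least three independent experiments.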

SH-SY5Y [7] = assay: Neurotoxicity against human SH-SY5Y cells assessed as decrease in cell viability at 1 to 10 uM after 24 hrs by MTT assay; assay type: toxicity, cell-based; procedure, shortened: as §1
SH-SY5Y [8] = assay: Neuroprotective activity against H2O2-induced oxidative stress in human SH-SY5Y cells assessed as cell viability at 5 uM after 24 hrs by MTT assay (reference value: 57.2%); assay type: functional; conditions: read-out: Activity
Procedure, shortened: (§3)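 SH-SY5Y cells were treated with H₂O₂ (300 μM) for 24 h, with compound (1 or 5 μM) co-treated. Viability was read by MTT and compared with H₂O₂-only and untreated controls. Data are mean ± SEM of three experiments, each run in triplicate.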

SH-SY5Y [9] = assay: Neuroprotective activity against H2O2-induced oxidative stress in human SH-SY5Y cells assessed as cell viability at 1 uM after 24 hrs by MTT assay (reference value: 57.2%); assay type: functional; conditions: read-out: Activity; procedure, shortened: as §3
SH-SY5Y [10] = assay: Neuroprotective activity against amyloid beta (1 to 42)-induced neurodegeneration in human SH-SY5Y cells assessed as increase in cell viability at 1 uM after 48 hrs by MTT assay; assay type: functional, cell-based; procedure, shortened: as §2
[11] = Neurotoxicity against human SH-SY5Y cells assessed as cell viability at 10 uM after 24 hrs by MTT assay relative to control; assay type: toxicity, cell-based; conditions: read-out: Activity; procedure, shortened: as §1
SH-SY5Y [12] = assay: Neuroprotective activity against okadaic acid-induced cell death in human SH-SY5Y cells assessed as cell viability at 1 uM after 24 hrs by MTT assay (reference value: 53.1%); assay type: functional; conditions: read-out: Activity
SH-SY5Y [13] = assay: Neuroprotective activity against amyloid beta (1 to 42)-induced neurodegeneration in human SH-SY5Y cells assessed as cell viability at 5 uM after 48 hrs by MTT assay (reference value: 54.2%); assay type: functional; conditions: read-out: Activity; procedure, shortened: as §2
SH-SY5Y [14] = assay: Neuroprotective activity against amyloid beta (1 to 42)-induced neurodegeneration in human SH-SY5Y cells assessed as cell viability at 1 uM after 48 hrs by MTT assay (reference value: 54.2%); assay type: functional; conditions: read-out: Activity; procedure, shortened: as §2
SH-SY5Y [15] = assay: Neuroprotective activity against okadaic acid-induced cell death in human SH-SY5Y cells assessed as increase in cell viability at 1 uM after 24 hrs by MTT assay; assay type: functional, cell-based
[16] = biological target: Cholinesterase (Equus caballus) (UniProt P81908); assay: Potency index, ratio of donepezil IC50 to compound IC50 for equine serum BChE
Cholinesterase (Equus caballus), sequence (P81908 whole entry): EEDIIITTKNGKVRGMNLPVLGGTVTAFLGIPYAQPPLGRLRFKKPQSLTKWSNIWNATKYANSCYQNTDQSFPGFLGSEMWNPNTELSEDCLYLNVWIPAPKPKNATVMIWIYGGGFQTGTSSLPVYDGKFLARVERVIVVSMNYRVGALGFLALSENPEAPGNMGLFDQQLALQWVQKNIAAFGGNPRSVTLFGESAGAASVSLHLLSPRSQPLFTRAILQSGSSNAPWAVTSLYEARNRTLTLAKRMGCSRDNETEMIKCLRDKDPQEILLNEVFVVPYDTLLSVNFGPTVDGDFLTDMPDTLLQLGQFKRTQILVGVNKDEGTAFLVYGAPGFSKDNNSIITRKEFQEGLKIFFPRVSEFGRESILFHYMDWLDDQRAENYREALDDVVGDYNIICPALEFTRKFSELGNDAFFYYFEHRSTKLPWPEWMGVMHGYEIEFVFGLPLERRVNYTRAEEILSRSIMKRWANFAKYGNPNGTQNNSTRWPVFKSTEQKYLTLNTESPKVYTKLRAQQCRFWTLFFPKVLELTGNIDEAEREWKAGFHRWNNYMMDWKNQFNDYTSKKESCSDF

Cholinesterase, sequence (P81908 whole entry): as above
Acetylcholinesterase, sequence (O42275 whole entry): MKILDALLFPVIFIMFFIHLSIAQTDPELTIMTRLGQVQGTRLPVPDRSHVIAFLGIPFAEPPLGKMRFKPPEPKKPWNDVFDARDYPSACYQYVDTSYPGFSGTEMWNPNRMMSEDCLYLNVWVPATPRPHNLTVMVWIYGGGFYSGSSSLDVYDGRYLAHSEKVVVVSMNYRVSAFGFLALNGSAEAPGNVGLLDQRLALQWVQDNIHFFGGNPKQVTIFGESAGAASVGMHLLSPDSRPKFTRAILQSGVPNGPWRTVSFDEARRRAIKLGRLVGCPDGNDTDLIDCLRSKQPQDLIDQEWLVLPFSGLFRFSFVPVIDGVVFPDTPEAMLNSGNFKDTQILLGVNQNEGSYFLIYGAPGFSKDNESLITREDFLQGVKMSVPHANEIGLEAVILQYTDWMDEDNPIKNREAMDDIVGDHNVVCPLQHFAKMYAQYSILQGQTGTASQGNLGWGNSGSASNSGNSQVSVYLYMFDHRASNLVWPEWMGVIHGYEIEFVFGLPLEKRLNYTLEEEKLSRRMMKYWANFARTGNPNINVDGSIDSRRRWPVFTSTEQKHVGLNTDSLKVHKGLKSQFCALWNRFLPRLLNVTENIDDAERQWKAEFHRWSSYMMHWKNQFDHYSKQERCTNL
Amyloid-beta precursor protein (Homo sapiens), sequence (P05067 whole entry): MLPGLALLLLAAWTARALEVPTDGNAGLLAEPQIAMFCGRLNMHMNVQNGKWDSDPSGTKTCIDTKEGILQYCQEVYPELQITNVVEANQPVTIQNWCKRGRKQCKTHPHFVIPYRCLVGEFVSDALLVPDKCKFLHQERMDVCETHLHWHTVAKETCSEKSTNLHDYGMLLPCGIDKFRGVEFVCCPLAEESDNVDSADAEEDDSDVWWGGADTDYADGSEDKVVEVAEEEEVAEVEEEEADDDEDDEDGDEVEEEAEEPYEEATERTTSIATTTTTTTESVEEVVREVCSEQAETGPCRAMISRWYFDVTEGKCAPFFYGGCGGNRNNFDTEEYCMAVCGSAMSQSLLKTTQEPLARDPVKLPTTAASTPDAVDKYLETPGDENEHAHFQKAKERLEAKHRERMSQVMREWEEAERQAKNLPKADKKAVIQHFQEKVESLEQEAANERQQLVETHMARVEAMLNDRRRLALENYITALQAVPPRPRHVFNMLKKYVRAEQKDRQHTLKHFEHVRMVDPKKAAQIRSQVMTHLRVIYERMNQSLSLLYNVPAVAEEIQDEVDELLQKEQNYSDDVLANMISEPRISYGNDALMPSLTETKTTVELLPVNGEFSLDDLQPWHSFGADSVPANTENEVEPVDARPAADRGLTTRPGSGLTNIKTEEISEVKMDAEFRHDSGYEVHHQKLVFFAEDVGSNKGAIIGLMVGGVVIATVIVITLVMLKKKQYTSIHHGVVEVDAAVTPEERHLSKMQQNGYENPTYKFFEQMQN

Compound	Ratio IC50 [1]	IC50 (Acetylcholinesterase)	IC50 (Cholinesterase)	IC50 (Acetylcholinesterase; read-out: IC50) [µM]	IC50 (Cholinesterase; read-out: IC50) [µM]	inhibition [6]	further results
COC(=O)C1Cc2c([nH]c3ccccc23)C(c2ccccc2)N1 (centres undefined)	inactive	Not Active	Not Active				
COC(=O)c1cc2c3ccccc3n(CCCN(C)CCN(C)CCCn3c4ccccc4c4cc(C(=O)OC)nc(-c5ccccc5)c43)c2c(-c2ccccc2)n1	184			147	0.8	25.4%	viability at 24 h, 2.5 µM [2]: 93.2%; viability at 24 h, 5 µM [3]: 93.7%; Activity (SH-SY5Y [4]): inactive; viability at 24 h, 1 µM [5]: 98.2%
COC(=O)c1cc2c3ccccc3n(CCCN(C)CCN(C)CCCn3c4ccccc4c4cc(C(=O)OC)nc(C)c43)c2c(C)n1	6.4			99.1	15.4	inactive	
COC(=O)c1cc2c3ccccc3n(CCCCN(C)CCN(C)CCCCn3c4ccccc4c4cc(C(=O)OC)nc(C)c43)c2c(C)n1	6.4			9.6	1.5	65.5%	Activity (SH-SY5Y [7]): Toxic
COC(=O)C1Cc2c([nH]c3ccccc23)C(C)N1C(=O)CN1CCN(CC(=O)N2C(C(=O)OC)Cc3c([nH]c4ccccc34)C2C)CC1 (centres undefined)	inactive	Not Active			20.9	50.8%	
COC(=O)C1Cc2c([nH]c3ccccc23)C(C)N1C(=O)CCCN1CCN(CCCC(=O)N2C(C(=O)OC)Cc3c([nH]c4ccccc34)C2C)CC1 (centres undefined)	15.8			44.2	2.8	85.7%	viability at 5 µM (SH-SY5Y [8]): 85.5%; viability at 24 h, 2.5 µM [2]: 99.1%; viability at 24 h, 5 µM [3]: 101%; viability at 1 µM (SH-SY5Y [9]): 90.4%; Activity (SH-SY5Y [10]): Active; viability at 24 h, 10 µM [11]: 90.8%; viability at 24 h, 1 µM [5]: 98.6%; viability at 1 µM (SH-SY5Y [12]): 101%
COC(=O)C1Cc2c([nH]c3ccccc23)C(C)N1C(=O)CCN1CCN(CCC(=O)N2C(C(=O)OC)Cc3c([nH]c4ccccc34)C2C)CC1 (centres undefined)				19.9		65.6%	viability at 5 µM (SH-SY5Y [8]): 76%; viability at 24 h, 2.5 µM [2]: 99.9%; viability at 24 h, 5 µM [3]: 102%; viability at 1 µM (SH-SY5Y [9]): 82.2%; viability at 24 h, 10 µM [11]: 90.9%; viability at 5 µM (SH-SY5Y [13]): 85.4%; viability at 1 µM (SH-SY5Y [14]): 95.4%; viability at 24 h, 1 µM [5]: 103%; viability at 1 µM (SH-SY5Y [12]): 97.1%
COC(=O)c1cc2c3ccccc3n(CCCN3CCN(CCCn4c5ccccc5c5cc(C(=O)OC)nc(-c6ccccc6)c54)CC3)c2c(-c2ccccc2)n1	inactive	Not Active	Not Active				
COC(=O)C1Cc2c([nH]c3ccccc23)CN1 (centres undefined)	inactive	Not Active	Not Active				
COC(=O)C1Cc2c([nH]c3ccccc23)C(c2ccccc2)N1C(=O)CCN1CCN(CCC(=O)N2C(C(=O)OC)Cc3c([nH]c4ccccc34)C2c2ccccc2)CC1 (centres undefined)	85.6			488	5.7	41.9%	
COC(=O)c1cc2c([nH]c3ccccc32)c(-c2ccccc2)n1	inactive	Not Active	Not Active				
COC(=O)c1cc2c([nH]c3ccccc32)c(C)n1	inactive	Not Active	Not Active				
COC(=O)C1Cc2c([nH]c3ccccc23)CN1C(=O)CN1CCN(CC(=O)N2Cc3[nH]c4ccccc4c3CC2C(=O)OC)CC1 (centres undefined)	inactive	Not Active	Not Active				
COC(=O)C1Cc2c([nH]c3ccccc23)C(c2ccccc2)N1C(=O)CCCN1CCN(CCCC(=O)N2C(C(=O)OC)Cc3c([nH]c4ccccc34)C2c2ccccc2)CC1 (centres undefined)	inactive	Not Active	Not Active				
COC(=O)C1Cc2c([nH]c3ccccc23)C(C)N1C(=O)CN(C)CCN(C)CC(=O)N1C(C(=O)OC)Cc2c([nH]c3ccccc23)C1C (centres undefined)	4.3			39.8	9	72.3%	Activity (SH-SY5Y [7]): Toxic
COC(=O)C1Cc2c([nH]c3ccccc23)C(c2ccccc2)N1C(=O)CN(C)CCN(C)CC(=O)N1C(C(=O)OC)Cc2c([nH]c3ccccc23)C1c1ccccc1 (centres undefined)	4.4			64	14.6	65.1%	
COC(=O)C1Cc2c([nH]c3ccccc23)C(C)N1 (centres undefined)	inactive	Not Active	Not Active				
COC(=O)C1Cc2c([nH]c3ccccc23)C(C)N1C(=O)CCN(C)CCN(C)CCC(=O)N1C(C(=O)OC)Cc2c([nH]c3ccccc23)C1C (centres undefined)	10.6			18	1.7	82.7%	viability at 5 µM (SH-SY5Y [8]): 42.1%; Activity (SH-SY5Y [15]): Active; viability at 24 h, 2.5 µM [2]: 92.8%; viability at 24 h, 5 µM [3]: 92.4%; viability at 1 µM (SH-SY5Y [9]): 100%; Activity (SH-SY5Y [10]): Active; viability at 24 h, 1 µM [5]: 106%
COC(=O)c1cc2c3ccccc3n(CCCCN3CCN(CCCCn4c5ccccc5c5cc(C(=O)OC)nc(-c6ccccc6)c54)CC3)c2c(-c2ccccc2)n1	inactive	Not Active	Not Active				
COC(=O)c1cc2c3ccccc3n(CCCCN3CCN(CCCCn4c5ccccc5c5cc(C(=O)OC)nc(C)c54)CC3)c2c(C)n1	1.2			11.6	9.7	inactive	
COC(=O)c1cc2c3ccccc3n(CCCN3CCN(CCCn4c5ccccc5c5cc(C(=O)OC)nc(C)c54)CC3)c2c(C)n1	16			11.2	0.7	inactive	Activity (SH-SY5Y [7]): Toxic; Ratio IC50 [16]: 4
COC(=O)C1Cc2c([nH]c3ccccc23)CN1C(=O)CCN(C)CCN(C)CCC(=O)N1Cc2[nH]c3ccccc3c2CC1C(=O)OC (centres undefined)	0.9			25.4	27	59.2%	
COC(=O)c1cc2c3ccccc3n(CCCCN(C)CCN(C)CCCCn3c4ccccc4c4cc(C(=O)OC)nc(-c5ccccc5)c43)c2c(-c2ccccc2)n1	8.7			15.7	1.8	71.5%	Activity (SH-SY5Y [7]): Toxic
